This assay deals with KB. Kind of assay: Cytotoxicity against human KB cells after 72 hrs. The format is functional. The following applies: read-out: ED50 (the source's name). In short, it runs like this:
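KB cells kept in MEM with 5% fetal calf serum; assay run largely per NCI guidelines in 24-well plates in a CO₂ incubator. Cells assayed after 72 h by a literature procedure. ED₅₀ estimated from semi-log plots of sample concentration (μg/ml) against percent viable cells; three determinations.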

Converted amounts (≈) assume the structure as drawn. A value given as a limit tells only on which side of the number the result lay.

As to `COc1cc(O)c2c(=O)c(OC)c(-c3cc(O)c(OC)cc3O)oc2c1` [OXYAYANIN A], the EC50 was determined as 1.99 µg/mL (≈ 5.52 µM).

With `COc1cc(-c2oc3cc(OC)c(O)c(O)c3c(=O)c2OC)ccc1O` [CHRYSOSPLENOL C], the EC50 worked out at 11.2 µg/mL (≈ 31.1 µM).

Turning to `COc1cc(O)c2c(=O)c(OC)c(-c3ccc(OC)c(OC)c3)oc2c1` [RETUSIN], the EC50 is more than 25 µg/mL.

Take `COc1cc(O)c2c(=O)c(OC)c(-c3cc(OC)c(O)cc3O)oc2c1` [CHRYSOSPLENOL F]: the EC50 is more than 25 µg/mL.

As to `COc1cc(O)c(-c2oc3cc(OC)c(OC)c(O)c3c(=O)c2OC)cc1OC` [BRICKELLIN], the EC50 is more than 25 µg/mL.

In the case of `COc1cc(O)c2c(=O)c(OC)c(-c3cc(OC)c(OC)cc3O)oc2c1` [CHRYSOSPLENOL E], the EC50 was more than 25 µg/mL.

For `COC(=O)c1cc(O)c(OC)c(O)c1`, the EC50 was found to be 8.62 µg/mL (≈ 43.5 µM).

On to `COc1cc(O)c2c(=O)c(OC)c(-c3cc(O)c(OC)cc3OC)oc2c1` [CHRYSOSPLENOL G], for which the EC50 stood at 8.61 µg/mL (≈ 23 µM).

Take `COc1cc(-c2oc3cc(OC)c(OC)c(O)c3c(=O)c2OC)ccc1O` [CHRYSOSPLENOL B]: the EC50 worked out at 7.42 µg/mL (≈ 19.8 µM).

Consider `COc1cc2oc(-c3ccc(O)c(O)c3)c(OC)c(=O)c2c(O)c1OC` [CHRYSOSPLENOL D], for which the EC50 came to 13.9 µg/mL (≈ 38.7 µM).

Values taken from ChEMBL document CHEMBL1158964, “Isolation and cytotoxicity of two new flavonoids from Chrysosplenium grayanum and related flavonols” (1991).
